Source: ChEMBL document CHEMBL4118103, “Synthesis and Bioactivity Investigation of the Individual Components of Cyclic Lipopeptide Antibiotics” (J Med Chem, 2018)
≈ marks a conversion by molar mass, not a printed value. Bridge positions count the residues as written; N and C are the ends. Square brackets hold non-standard residues; d marks the D form. Peptide text beside a SMILES is read from it. * marks the point of attachment. X1 = CC[C@H](C)CCCCC(=O)*; dDab = NCC[C@@H](N)C(=O)O; Heptanoyl = CCCCCCC(=O)*; Octanoyl = CCCCCCCC(=O)*; Dab = NCC[C@H](N)C(=O)O

Assays:
Acinetobacter baumannii = experiment: Antibacterial activity against Acinetobacter baumannii ATCC 19606 after 18 hrs by agar dilution method; type: functional
Procedure, shortened: (§1)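 Serial two-fold agar dilution per CLSI; bacteria cultured in Mueller-Hinton broth, inoculum about 10^4 cfu/spot; final concentrations 0.03-128 µg/mL; plates incubated 35 °C for 18 h. MIC = lowest concentration preventing visible growth; representative of at least two independent experiments, a third run when the two disagreed.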

Pseudomonas aeruginosa = experiment: Antibacterial activity against Pseudomonas aeruginosa ATCC 27853 after 18 hrs by agar dilution method; type: functional; procedure, shortened: as §1
Escherichia coli [1] = experiment: Antibacterial activity against Escherichia coli ATCC 25922 after 18 hrs by agar dilution method; type: functional; procedure, shortened: as §1
Escherichia coli [2] = experiment: Antibacterial activity against extended-spectrum beta-lactamase producing Escherichia coli isolate 14-11 after 18 hrs by agar dilution method; type: functional; procedure, shortened: as §1
Klebsiella pneumoniae [3] = experiment: Antibacterial activity against extended-spectrum beta-lactamase producing Klebsiella pneumoniae 700603 after 18 hrs by agar dilution method; type: functional; procedure, shortened: as §1
[4] = Cytotoxicity against African green monkey Vero cells after 72 hrs by MTT assay; type: cell-based; conditions: chlorocebus sabaeus, Vero cells
Procedure, shortened: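 Vero cells seeded at 2x10^3 cells/well, incubated 24 h at 37 °C, 5% CO2, then exposed to compound 72 h; MTT added for 2 h, medium removed, formazan dissolved in DMSO, absorbance read at 570 nm. Viability relative to untreated cells (100%); CC50 as mean ± SD of three independent experiments, each in triplicate.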

Klebsiella pneumoniae [5] = experiment: Antibacterial activity against NDM-1 producing Klebsiella pneumoniae ATCC BAA-2146 after 18 hrs by agar dilution method; type: functional; procedure, shortened: as §1
[6] = Acute toxicity in iv dosed ICR mouse assessed as survival measured daily for 7 days; type: organism-based; conditions: in vivo
Procedure, shortened: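 ICR mice, 18 to 22 g, 4 weeks old, 10 per group (5 male, 5 female). Four to five intravenous dose groups per compound. Survival recorded daily for 7 days. LD50 (dose per kg body weight lethal to 50%) calculated by the Bliss method. LD50 values compared by one-way ANOVA.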

[7] = ATCC 19606 = CIP 70.34 = JCM 6841, 18 h
[8] = Klebsiella pneumoniae, 700603, 18 h

Compound `CC[C@H](C)CCCCC(=O)N[C@@H](CCN)C(=O)N[C@H](C(=O)N[C@@H](CCN)C(=O)N[C@H]1CCNC(=O)[C@H]([C@@H](C)O)NC(=O)[C@H](CCN)NC(=O)[C@H](CCN)NC(=O)[C@H](CC(C)C)NC(=O)[C@@H](Cc2ccccc2)NC(=O)[C@H](CCN)NC1=O)[C@@H](C)O` (X1-[Dab]T[Dab][Dab][Dab][dF]L[Dab][Dab]T; lactam 4-C) has an MIC (Acinetobacter baumannii; [7]) of 0.25 µg/mL (≈ 0.208 µM), an MIC (Pseudomonas aeruginosa; ATCC 27853, 18 h) of 2 µg/mL (≈ 1.66 µM) and an MIC (Escherichia coli [1]; ATCC 25922, 18 h) of 1 µg/mL (≈ 0.831 µM). It also gave an MIC (Escherichia coli [2]; isolate 14-11, 18 h) of 0.5 µg/mL (≈ 0.415 µM), an MIC (Klebsiella pneumoniae [3]; [8]) of 2 µg/mL (≈ 1.66 µM) and a CC50 at 72 h [4] of 71 µg/mL (≈ 59 µM). It also gave an MIC (Klebsiella pneumoniae [5]; ATCC BAA-2146, 18 h) of 0.25 µg/mL (≈ 0.208 µM).
In the case of COLISTIN, the MIC (Acinetobacter baumannii; ATCC 19606 = CIP 70.34 = JCM 6841) is reported as 0.5 µg/mL, the MIC (Pseudomonas aeruginosa) is reported as 2 µg/mL and the MIC (Escherichia coli [1]) is reported as 1 µg/mL. For the same compound, the MIC (Escherichia coli [2]) was 0.5 µg/mL, the MIC (Klebsiella pneumoniae [3]) was 1 µg/mL and the MIC (Klebsiella pneumoniae [5]) was 1 µg/mL.
`CC[C@H](C)CCCCC(=O)N[C@@H](CCN)C(=O)N[C@H](C(=O)N[C@@H](CCN)C(=O)N[C@H]1CCNC(=O)[C@H]([C@@H](C)O)NC(=O)[C@H](CCN)NC(=O)[C@H](CCN)NC(=O)[C@H]([C@@H](C)O)NC(=O)[C@@H](CC(C)C)NC(=O)[C@H](CCN)NC1=O)[C@@H](C)O` (X1-[Dab]T[Dab][Dab][Dab][dL]T[Dab][Dab]T; lactam 4-C) showed an LD50 at 168 h [6] of 11.4 mg/kg, an MIC (Acinetobacter baumannii; [7]) of 0.5 µg/mL (≈ 0.432 µM) and an MIC (Pseudomonas aeruginosa; ATCC 27853, 18 h) of 1 µg/mL (≈ 0.864 µM). The MIC (Escherichia coli [1]; ATCC 25922, 18 h) was 0.25 µg/mL (≈ 0.216 µM), the MIC (Escherichia coli [2]; isolate 14-11, 18 h) was no more than 0.03 µg/mL and the MIC (Klebsiella pneumoniae [3]; [8]) was 0.25 µg/mL (≈ 0.216 µM). For the same compound, the CC50 at 72 h [4] was 96 µg/mL (≈ 82.9 µM) and the MIC (Klebsiella pneumoniae [5]; ATCC BAA-2146, 18 h) was 0.5 µg/mL (≈ 0.432 µM).
Compound `CC[C@H](C)CCCCC(=O)N[C@@H](CCN)C(=O)N[C@H](C(=O)N[C@H](CO)C(=O)N[C@H]1CCNC(=O)[C@H]([C@@H](C)O)NC(=O)[C@H](CCN)NC(=O)[C@H](CCN)NC(=O)[C@H]([C@@H](C)O)NC(=O)[C@@H](CC(C)C)NC(=O)[C@H](CCN)NC1=O)[C@@H](C)O` (X1-[Dab]T[dS][Dab][Dab][dL]T[Dab][Dab]T; lactam 4-C) has an MIC (Acinetobacter baumannii; [7]) of 0.06 µg/mL (≈ 0.0524 µM), an MIC (Pseudomonas aeruginosa; ATCC 27853, 18 h) of 2 µg/mL (≈ 1.75 µM) and an MIC (Escherichia coli [1]; ATCC 25922, 18 h) of 0.12 µg/mL (≈ 0.105 µM). For the same compound, the MIC (Escherichia coli [2]; isolate 14-11, 18 h) was 0.25 µg/mL (≈ 0.218 µM), the MIC (Klebsiella pneumoniae [3]; [8]) was 1 µg/mL (≈ 0.874 µM) and the CC50 at 72 h [4] was 189 µg/mL (≈ 165 µM). It also gave an MIC (Klebsiella pneumoniae [5]; ATCC BAA-2146, 18 h) of 0.5 µg/mL (≈ 0.437 µM).
In the case of `CC[C@H](C)CCCCC(=O)N[C@@H](CCN)C(=O)N[C@H](C(=O)N[C@H](CO)C(=O)N[C@H]1CCNC(=O)[C@H]([C@@H](C)O)NC(=O)[C@H](CCN)NC(=O)[C@H](CCN)NC(=O)[C@H]([C@@H](C)O)NC(=O)[C@@H](Cc2ccccc2)NC(=O)[C@H](CCN)NC1=O)[C@@H](C)O`, the MIC (Acinetobacter baumannii; [7]) is reported as 0.12 µg/mL (≈ 0.102 µM), the MIC (Pseudomonas aeruginosa; ATCC 27853, 18 h) is reported as 4 µg/mL (≈ 3.39 µM) and the MIC (Escherichia coli [1]; ATCC 25922, 18 h) is reported as 0.25 µg/mL (≈ 0.212 µM). It also gave an MIC (Escherichia coli [2]; isolate 14-11, 18 h) of 0.5 µg/mL (≈ 0.424 µM), an MIC (Klebsiella pneumoniae [3]; [8]) of 1 µg/mL (≈ 0.849 µM) and a CC50 at 72 h [4] of 160 µg/mL (≈ 136 µM). For the same compound, the MIC (Klebsiella pneumoniae [5]; ATCC BAA-2146, 18 h) was 0.5 µg/mL (≈ 0.424 µM).
In the case of `CC[C@H](C)CCCCC(=O)N[C@@H](CCN)C(=O)N[C@H](C(=O)N[C@H](CCN)C(=O)N[C@H]1CCNC(=O)[C@H]([C@@H](C)O)NC(=O)[C@H](CCN)NC(=O)[C@H](CCN)NC(=O)[C@H]([C@@H](C)O)NC(=O)[C@@H](CC(C)C)NC(=O)[C@H](CCN)NC1=O)[C@@H](C)O` (X1-[Dab]T[dDab][Dab][Dab][dL]T[Dab][Dab]T; lactam 4-C), the MIC (Acinetobacter baumannii; [7]) is reported as 1 µg/mL (≈ 0.864 µM), the MIC (Pseudomonas aeruginosa; ATCC 27853, 18 h) is reported as 1 µg/mL (≈ 0.864 µM) and the MIC (Escherichia coli [1]; ATCC 25922, 18 h) is reported as 0.5 µg/mL (≈ 0.432 µM). For the same compound, the MIC (Escherichia coli [2]; isolate 14-11, 18 h) was 1 µg/mL (≈ 0.864 µM), the MIC (Klebsiella pneumoniae [3]; [8]) was 1 µg/mL (≈ 0.864 µM) and the CC50 at 72 h [4] was 145 µg/mL (≈ 125 µM). For the same compound, the MIC (Klebsiella pneumoniae [5]; ATCC BAA-2146, 18 h) was 1 µg/mL (≈ 0.864 µM).
In the case of `CCCCCCCC(=O)N[C@@H](CCN)C(=O)N[C@H](C(=O)N[C@@H](CCN)C(=O)N[C@H]1CCNC(=O)[C@H]([C@@H](C)O)NC(=O)[C@H](CCN)NC(=O)[C@H](CCN)NC(=O)[C@H](CC(C)C)NC(=O)[C@@H](CC(C)C)NC(=O)[C@H](CCN)NC1=O)[C@@H](C)O` (Octanoyl-[Dab]T[Dab][Dab][Dab][dL]L[Dab][Dab]T; lactam 4-C), the MIC (Acinetobacter baumannii; [7]) is reported as 0.5 µg/mL (≈ 0.433 µM), the MIC (Pseudomonas aeruginosa; ATCC 27853, 18 h) is reported as 1 µg/mL (≈ 0.865 µM) and the MIC (Escherichia coli [1]; ATCC 25922, 18 h) is reported as 0.5 µg/mL (≈ 0.433 µM). It also gave an MIC (Escherichia coli [2]; isolate 14-11, 18 h) of 0.5 µg/mL (≈ 0.433 µM), an MIC (Klebsiella pneumoniae [3]; [8]) of 1 µg/mL (≈ 0.865 µM) and a CC50 at 72 h [4] of 150 µg/mL (≈ 130 µM). For the same compound, the MIC (Klebsiella pneumoniae [5]; ATCC BAA-2146, 18 h) was 0.5 µg/mL (≈ 0.433 µM).
Compound `CCCCCCC(=O)N[C@@H](CCN)C(=O)N[C@H](C(=O)N[C@@H](CCN)C(=O)N[C@H]1CCNC(=O)[C@H]([C@@H](C)O)NC(=O)[C@H](CCN)NC(=O)[C@H](CCN)NC(=O)[C@H](CC(C)C)NC(=O)[C@@H](Cc2ccccc2)NC(=O)[C@H](CCN)NC1=O)[C@@H](C)O` [POLYMYXIN B4] (Heptanoyl-[Dab]T[Dab][Dab][Dab][dF]L[Dab][Dab]T; lactam 4-C) has an MIC (Acinetobacter baumannii; [7]) of 0.5 µg/mL (≈ 0.425 µM), an MIC (Pseudomonas aeruginosa; ATCC 27853, 18 h) of 1 µg/mL (≈ 0.851 µM) and an MIC (Escherichia coli [1]; ATCC 25922, 18 h) of 0.5 µg/mL (≈ 0.425 µM). The MIC (Escherichia coli [2]; isolate 14-11, 18 h) was 0.5 µg/mL (≈ 0.425 µM), the MIC (Klebsiella pneumoniae [3]; [8]) was 1 µg/mL (≈ 0.851 µM) and the CC50 at 72 h [4] was 160 µg/mL (≈ 136 µM). The MIC (Klebsiella pneumoniae [5]; ATCC BAA-2146, 18 h) was 0.5 µg/mL (≈ 0.425 µM).
